Laboratory results: ChEMBL document CHEMBL4765301, “Discovery of novel TNNI3K inhibitor suppresses pyroptosis and apoptosis in murine myocardial infarction injury” (Eur J Med Chem, 2020)

Experiments:
[1] = molecular target: Vascular endothelial growth factor receptor 2 (Homo sapiens) (UniProt P35968); experiment: Inhibition of recombinant human KDR (790 to end residues) assessed as residual activity at 1 uM using myelin basic protein as substrate incubated for 40 mins by [gamma-33P]-ATP scintillation counting based radiometry assay relative to control
H9c2 [2] = experiment: Cytoprotective activity against OGD-induced cell death in rat H9c2 cells assessed as cell viability at 1 uM incubated for 24 hrs by MTT assay (reference value: 42.08 to 49.11 %); format: functional; conditions: read-out: Activity
[3] = molecular target: T1, Serine/threonine-protein kinase TNNI3K (Homo sapiens) (UniProt Q59H18); experiment: Inhibition of TNNI3K (unknown origin) assessed as residual activity at 1 uM using biotinylated CTnI as substrate by HTRF analysis relative to control
T1 sequence (whole entry): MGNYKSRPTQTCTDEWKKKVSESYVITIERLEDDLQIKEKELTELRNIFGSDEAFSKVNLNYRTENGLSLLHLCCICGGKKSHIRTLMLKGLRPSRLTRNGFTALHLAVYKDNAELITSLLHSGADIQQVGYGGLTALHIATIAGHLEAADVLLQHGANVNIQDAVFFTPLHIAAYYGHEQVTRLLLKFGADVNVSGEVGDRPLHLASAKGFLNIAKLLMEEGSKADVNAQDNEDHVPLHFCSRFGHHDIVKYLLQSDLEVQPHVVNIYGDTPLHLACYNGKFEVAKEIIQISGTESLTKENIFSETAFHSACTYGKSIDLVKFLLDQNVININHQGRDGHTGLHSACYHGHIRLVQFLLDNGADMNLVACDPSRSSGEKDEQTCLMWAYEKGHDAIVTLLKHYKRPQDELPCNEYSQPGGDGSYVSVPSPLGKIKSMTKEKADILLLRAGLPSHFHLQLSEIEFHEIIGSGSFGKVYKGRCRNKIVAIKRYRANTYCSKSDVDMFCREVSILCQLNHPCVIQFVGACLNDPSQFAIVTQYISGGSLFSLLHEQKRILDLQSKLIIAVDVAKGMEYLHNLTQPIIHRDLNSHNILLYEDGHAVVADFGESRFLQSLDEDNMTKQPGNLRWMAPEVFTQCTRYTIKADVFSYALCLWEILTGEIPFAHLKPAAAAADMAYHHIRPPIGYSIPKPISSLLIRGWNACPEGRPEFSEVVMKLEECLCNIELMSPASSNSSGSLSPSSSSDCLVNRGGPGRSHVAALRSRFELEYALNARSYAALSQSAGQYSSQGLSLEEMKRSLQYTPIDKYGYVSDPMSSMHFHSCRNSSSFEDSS
Outline: (§1)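 TNNI3K was assayed by HTRF using a GST-tagged TNNI3K kinase domain and a biotinylated cardiac troponin I substrate peptide, followed by the two HTRF detection reagents. Compounds were screened at 1.0 µM, then IC50s were determined.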

[4] = molecular target: Epidermal growth factor receptor (Homo sapiens) (UniProt P00533); experiment: Inhibition of recombinant human EGFR (696 to end residues) assessed as residual activity at 1 uM using poly(Glu, Tyr) 4:1 as substrate incubated for 40 mins by [gamma-33P]-ATP scintillation counting based radiometry assay relative to control
H9c2 [5] = experiment: Cytoprotective activity against OGD-induced cell death in rat H9c2 cells assessed as cell viability at 10 uM incubated for 24 hrs by MTT assay (reference value: 42.08 to 49.11 %); format: functional; conditions: read-out: Activity
[6] = molecular target: Receptor tyrosine-protein kinase erbB-2 (Homo sapiens) (UniProt P04626); experiment: Inhibition of recombinant human HER2 (676 to end residues) assessed as residual activity at 1 uM using poly(Glu, Tyr) 4:1 as substrate incubated for 40 mins by [gamma-33P]-ATP scintillation counting based radiometry assay relative to control
[7] = molecular target: T2, Serine/threonine-protein kinase TNNI3K (Homo sapiens, UniProt Q59H18); experiment: Inhibition of TNNI3K (unknown origin) using biotinylated CTnI as substrate by HTRF analysis; outline: as §1
T2 sequence (Q59H18 whole entry): T1 sequence (whole entry)

[8] = molecular target: Vascular endothelial growth factor receptor 1 (Homo sapiens) (UniProt P17948); experiment: Inhibition of recombinant human FLT1 (783 to end residues) assessed as residual activity at 1 uM using KKKSPGEYVNIEFG as substrate incubated for 40 mins by [gamma-33P]-ATP scintillation counting based radiometry assay relative to control

Chain of Receptor tyrosine-protein kinase erbB-2 (Homo sapiens) (P04626 whole entry): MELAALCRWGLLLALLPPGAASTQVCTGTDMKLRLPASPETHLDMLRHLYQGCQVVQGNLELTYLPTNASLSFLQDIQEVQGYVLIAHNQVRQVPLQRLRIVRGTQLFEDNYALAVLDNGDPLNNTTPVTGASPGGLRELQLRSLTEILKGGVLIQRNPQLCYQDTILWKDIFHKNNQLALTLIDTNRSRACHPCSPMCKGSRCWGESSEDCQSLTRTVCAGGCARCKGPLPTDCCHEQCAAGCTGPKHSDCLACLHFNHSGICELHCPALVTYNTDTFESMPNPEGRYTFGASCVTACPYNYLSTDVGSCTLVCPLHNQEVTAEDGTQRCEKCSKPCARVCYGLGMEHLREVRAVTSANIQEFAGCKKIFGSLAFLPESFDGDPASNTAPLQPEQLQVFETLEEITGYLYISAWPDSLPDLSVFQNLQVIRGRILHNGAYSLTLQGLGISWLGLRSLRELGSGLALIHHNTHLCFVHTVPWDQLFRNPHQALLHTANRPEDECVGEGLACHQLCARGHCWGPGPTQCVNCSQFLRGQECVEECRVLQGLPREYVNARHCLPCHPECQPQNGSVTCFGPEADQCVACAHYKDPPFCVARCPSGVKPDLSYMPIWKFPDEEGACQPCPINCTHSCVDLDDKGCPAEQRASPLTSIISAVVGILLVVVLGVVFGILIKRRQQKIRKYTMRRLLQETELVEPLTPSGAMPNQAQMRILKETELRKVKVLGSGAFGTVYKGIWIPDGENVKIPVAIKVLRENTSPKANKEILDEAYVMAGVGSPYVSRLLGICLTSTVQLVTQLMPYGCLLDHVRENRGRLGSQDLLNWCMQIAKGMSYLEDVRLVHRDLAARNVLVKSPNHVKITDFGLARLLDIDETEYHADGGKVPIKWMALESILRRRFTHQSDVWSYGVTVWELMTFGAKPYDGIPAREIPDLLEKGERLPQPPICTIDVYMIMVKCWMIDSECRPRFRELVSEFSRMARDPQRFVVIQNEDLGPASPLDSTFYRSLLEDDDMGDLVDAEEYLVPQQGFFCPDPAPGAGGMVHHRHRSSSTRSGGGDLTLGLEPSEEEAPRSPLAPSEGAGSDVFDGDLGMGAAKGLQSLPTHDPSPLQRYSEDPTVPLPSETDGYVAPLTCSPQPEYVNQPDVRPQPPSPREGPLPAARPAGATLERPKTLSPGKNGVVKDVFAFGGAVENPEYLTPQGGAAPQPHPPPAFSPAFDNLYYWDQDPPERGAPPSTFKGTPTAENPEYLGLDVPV
Chain of Vascular endothelial growth factor receptor 2 (Homo sapiens) (P35968 whole entry): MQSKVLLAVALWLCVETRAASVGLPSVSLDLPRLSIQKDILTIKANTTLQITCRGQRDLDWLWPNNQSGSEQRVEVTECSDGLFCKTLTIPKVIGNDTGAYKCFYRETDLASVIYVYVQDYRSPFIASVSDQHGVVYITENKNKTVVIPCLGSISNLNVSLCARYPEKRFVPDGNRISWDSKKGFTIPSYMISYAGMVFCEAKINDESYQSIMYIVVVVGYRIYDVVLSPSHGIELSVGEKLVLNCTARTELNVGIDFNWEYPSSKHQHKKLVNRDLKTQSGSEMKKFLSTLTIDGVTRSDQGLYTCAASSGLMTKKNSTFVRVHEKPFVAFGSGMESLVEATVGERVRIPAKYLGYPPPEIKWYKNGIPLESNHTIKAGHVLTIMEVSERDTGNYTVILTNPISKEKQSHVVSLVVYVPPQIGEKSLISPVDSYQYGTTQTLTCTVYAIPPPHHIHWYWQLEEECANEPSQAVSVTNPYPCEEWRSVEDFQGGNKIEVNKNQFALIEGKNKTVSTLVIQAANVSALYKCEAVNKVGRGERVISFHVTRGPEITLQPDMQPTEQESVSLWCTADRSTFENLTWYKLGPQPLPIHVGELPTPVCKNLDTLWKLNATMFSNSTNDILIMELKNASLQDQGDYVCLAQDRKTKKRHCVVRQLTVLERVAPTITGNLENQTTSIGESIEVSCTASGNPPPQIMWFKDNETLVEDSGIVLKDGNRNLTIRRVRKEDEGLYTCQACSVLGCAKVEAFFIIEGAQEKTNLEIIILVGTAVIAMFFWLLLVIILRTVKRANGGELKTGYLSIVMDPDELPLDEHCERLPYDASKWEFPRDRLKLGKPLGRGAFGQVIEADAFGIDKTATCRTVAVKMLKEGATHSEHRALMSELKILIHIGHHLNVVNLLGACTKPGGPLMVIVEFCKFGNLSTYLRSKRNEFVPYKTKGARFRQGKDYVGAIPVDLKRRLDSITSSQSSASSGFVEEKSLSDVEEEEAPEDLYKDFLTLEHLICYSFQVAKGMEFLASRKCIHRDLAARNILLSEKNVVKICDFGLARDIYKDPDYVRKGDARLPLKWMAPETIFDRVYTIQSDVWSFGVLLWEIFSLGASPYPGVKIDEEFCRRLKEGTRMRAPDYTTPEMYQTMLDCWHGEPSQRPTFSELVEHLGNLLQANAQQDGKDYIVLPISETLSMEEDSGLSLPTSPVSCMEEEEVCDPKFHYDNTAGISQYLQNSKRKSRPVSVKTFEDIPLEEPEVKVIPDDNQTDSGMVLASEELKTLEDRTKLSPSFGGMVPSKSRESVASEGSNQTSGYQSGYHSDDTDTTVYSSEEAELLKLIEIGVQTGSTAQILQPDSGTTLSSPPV
Chain of Epidermal growth factor receptor (Homo sapiens) (P00533 whole entry): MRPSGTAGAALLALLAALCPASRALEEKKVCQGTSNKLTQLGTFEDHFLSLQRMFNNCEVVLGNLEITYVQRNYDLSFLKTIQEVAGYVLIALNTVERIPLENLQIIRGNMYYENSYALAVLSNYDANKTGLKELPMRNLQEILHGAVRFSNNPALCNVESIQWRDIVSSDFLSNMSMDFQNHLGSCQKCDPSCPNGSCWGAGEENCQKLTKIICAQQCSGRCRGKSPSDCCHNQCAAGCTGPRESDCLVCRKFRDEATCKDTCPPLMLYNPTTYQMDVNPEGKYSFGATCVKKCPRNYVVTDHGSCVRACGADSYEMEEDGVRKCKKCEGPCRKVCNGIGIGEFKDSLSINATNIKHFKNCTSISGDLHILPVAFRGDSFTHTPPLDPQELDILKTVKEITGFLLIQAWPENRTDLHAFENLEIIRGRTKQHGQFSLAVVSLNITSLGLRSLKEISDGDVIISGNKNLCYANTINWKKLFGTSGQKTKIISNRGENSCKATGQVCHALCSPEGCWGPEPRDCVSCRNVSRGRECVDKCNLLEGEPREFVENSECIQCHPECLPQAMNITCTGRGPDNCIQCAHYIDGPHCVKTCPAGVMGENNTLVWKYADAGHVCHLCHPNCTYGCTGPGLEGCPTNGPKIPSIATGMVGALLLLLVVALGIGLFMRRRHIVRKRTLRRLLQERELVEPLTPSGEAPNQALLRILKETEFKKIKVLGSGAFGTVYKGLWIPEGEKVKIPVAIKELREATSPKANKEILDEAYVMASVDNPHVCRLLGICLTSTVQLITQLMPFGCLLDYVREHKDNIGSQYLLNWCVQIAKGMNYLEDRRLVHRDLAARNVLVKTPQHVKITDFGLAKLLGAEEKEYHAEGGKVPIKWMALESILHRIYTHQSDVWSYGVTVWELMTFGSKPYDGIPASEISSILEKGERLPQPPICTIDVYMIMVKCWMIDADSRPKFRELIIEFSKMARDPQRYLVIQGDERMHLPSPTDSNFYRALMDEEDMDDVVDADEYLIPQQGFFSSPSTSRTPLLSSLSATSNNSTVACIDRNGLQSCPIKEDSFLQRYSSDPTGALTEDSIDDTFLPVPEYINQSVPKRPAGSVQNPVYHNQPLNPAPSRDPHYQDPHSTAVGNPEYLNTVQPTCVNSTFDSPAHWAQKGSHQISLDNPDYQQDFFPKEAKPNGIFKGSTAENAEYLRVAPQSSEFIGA

Activity [1]	Activity [3]	Activity [4]	Activity [6]	IC50 [7]	Activity [8]	SMILES	viability at 1 µM (H9c2 [2])	viability at 10 µM (H9c2 [5])
88%	33%	90%	107%	640 nM	100%	CN1CCN(CCCN2CCc3c(sc4ncnc(Nc5ccc(N(C)C)c(NC(=O)c6ccco6)c5)c34)C2)CC1	61.1%	79.9%
81%	33%	86%	102%	570 nM	98%	CN(C)CCCN1CCc2c(sc3ncnc(Nc4ccc(N(C)C)c(NC(=O)c5cccs5)c4)c23)C1	58.5%	78.5%
92%	35%	100%	91%	730 nM	96%	CN(C)c1ccc(Nc2ncnc3sc4c(c23)CCNC4)cc1NC(=O)c1ccco1	54.1%	71%
